Source: ChEMBL document CHEMBL3091450, “Melosuavines A-H, cytotoxic bisindole alkaloid derivatives from Melodinus suaveolens” (J Nat Prod, 2013)

How the values were obtained:
Assay type in all cases: functional, cell-based
SW480 = assay: Cytotoxicity against human SW480 cells after 48 hrs by MTT assay; settings: SW480, 48 h
Method in brief: (§1)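 Cells kept in RPMI-1640 or DMEM with 10% FBS, 37 °C, 5% CO2. Adherent lines plated and left 12 h to attach; suspension cells (HL-60) plated at 1 × 10^5 cells/mL just before dosing. Compounds in DMSO at 0.064, 0.32, 1.6, 8 and 40 μM, triplicate wells, 48 h; cisplatin positive control. MTT viability read-out, IC50 by Reed and Muench method.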

HL-60 = assay: Cytotoxicity against human HL60 cells after 48 hrs by MTT assay; settings: HL-60, 48 h; method in brief: as §1
A549 = assay: Cytotoxicity against human A549 cells after 48 hrs by MTT assay; settings: A549, 48 h; method in brief: as §1
MCF7 = assay: Cytotoxicity against human MCF7 cells after 48 hrs by MTT assay; settings: MCF7, 48 h; method in brief: as §1
[1] = Cytotoxicity against human […] cells after 48 hrs by MTT assay; method in brief: as §1

| Compound | IC50 (SW480) [µM] | IC50 (HL-60) [µM] | IC50 (A549) [µM] | IC50 (MCF7) [µM] | IC50 [1] [µM] |
| --- | --- | --- | --- | --- | --- |
| CC[C@]12C=CCN3CCc4c(n(c5ccccc45)[C@@H](c4cc5c(cc4O)NC4=C(C(=O)OC)C[C@]6(CC)C=CCN7CC[C@@]45[C@@H]76)C1)[C@@H]32 | 9.7 | 3.6 | 14.3 | 9.5 | 10 |
| CC[C@]12C=CCN3CCc4c(n(c5ccccc45)[C@@H](c4cc5c(cc4OC)NC4=C(C(=O)OC)C[C@]6(CC)C=CCN7CC[C@@]45[C@@H]76)C1)[C@@H]32 (relative stereo) | > 40 | > 40 | > 40 | > 40 | > 40 |
| C=C[C@]12C=C[C@H](c3cc4c(cc3O)NC3=C(C(=O)OC)C[C@]5(CC)C=CCN6CC[C@@]34[C@@H]65)N3CC[C@@]4(c5ccccc5NC(=O)[C@]4(C(=O)OC)C1)[C@@H]32 (relative stereo) | 9.8 | 2.6 | 11 | 11.6 | 5.9 |
| C=C[C@]12C=C[C@@H](c3cc4c(cc3O)NC3=C(C(=O)OC)C[C@]5(CC)C=CCN6CC[C@@]34[C@@H]65)N3CC[C@@]4(c5ccccc5NC(=O)[C@]4(C(=O)OC)C1)[C@@H]32 (relative stereo) | 2.9 | 2.8 | 8.9 | 6.1 | 3.1 |
| C=C[C@]12C=CCN3[C@@H](c4cc5c(cc4O)NC4=C(C(=O)OC)C[C@]6(CC)C=CCN7CC[C@@]45[C@@H]76)C[C@@]4(c5ccccc5NC(=O)[C@]4(C(=O)OC)C1)[C@@H]32 (relative stereo) | > 40 | 17.6 | > 40 | > 40 | 29 |
| CC[C@]12C=CCN3CC[C@]4(C(=C(C(=O)OC)C1)Nc1cc(O)c([C@@H]5[C@@H]6O[C@@H]6[C@@]6(CC)CC(C(=O)OC)=C7Nc8cc(O)ccc8[C@@]78CCN5[C@@H]68)cc14)[C@@H]32 (relative stereo) | 14.4 | 5.5 | 9.7 | 11.6 | 13.8 |
| CC[C@]12C=CCN3CC[C@]4(C(=C(C(=O)OC)C1)Nc1cc(O)c([C@H]5C=C[C@@]6(CC)CC(C(=O)OC)=C7Nc8cc(O)ccc8[C@@]78CCN5[C@@H]68)cc14)[C@@H]32 (relative stereo) | 12.5 | 4.8 | 12.4 | 10.7 | 12.6 |
| CC[C@]12C=CCN3CC[C@]4(C(=C(C(=O)OC)C1)Nc1cc(O)c([C@@H]5C=C[C@@]6(CC)CC(C(=O)OC)=C7Nc8cc(O)ccc8[C@@]78CCN5[C@@H]68)cc14)[C@@H]32 (relative stereo) | 4 | 3.5 | 7.5 | 6.6 | 3.6 |
| CC[C@]12C=CCN3CC[C@]4(C(=C(C(=O)OC)C1)Nc1cc(O)c([C@@H]5[C@@H]6O[C@@H]6[C@]67CC[C@@]8(Nc9ccccc9[C@@]89CCN5[C@@H]69)[C@H](C(=O)OC)C7)cc14)[C@@H]32 (relative stereo) | > 40 | > 40 | > 40 | > 40 | > 40 |
| CC[C@]12C=CCN3CC[C@]4(C(=C(C(=O)OC)C1)Nc1cc(O)c([C@@H]5C[C@]67c8ccccc8N[C@@]68CC[C@]6(C=CCN5[C@@H]67)C[C@H]8C(=O)OC)cc14)[C@@H]32 (relative stereo) | 3.8 | 1 | 3.4 | 9.5 | 3.1 |
